Measured values reported in ChEMBL document CHEMBL4513216, “Probing the Open Global Health Chemical Diversity Library for Multistage-Active Starting Points for Next-Generation Antimalarials” (ACS Infect Dis, 2020).

Test: Toxicity liver stage against HepG2, at 10uM
Assay type: cell-based
Design: test concentration 10 uM, cell line HepG2-A16-CD81EGFP
Details: human, HepG2-A16-CD81EGFP cells; read-out: INHIBITION
How it was run: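 Uninfected HepG2-A16-CD81EGFP cells, 3 × 10^3 per well, 1536-well, plated on prespotted compound at 10 μM final, parasite-free screening media added to match infected plates; puromycin 10 μM positive, DMSO 0.5% negative; run in parallel with 48 h PbLuc assay at 37 °C, 5% CO2; viability by CellTiter-Glo luminescence, normalized to controls.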
Compound `CN1CC=C(c2noc(CCC(=O)N3CCc4ccccc43)n2)CC1` has a cytotoxicity at 10 µM of 7.22%.
`C[C@@H](O)CNc1c(NCc2ccco2)c(=O)c1=O` showed a cytotoxicity at 10 µM of -7.58%.
Compound `O=C(O)c1nc(SCc2ccccc2)ncc1Br` has a cytotoxicity at 10 µM of 0.231%.
`COc1ccc(C2SCC(=O)Nc3n[nH]cc32)c(OC)c1OC` (configuration not stated) showed a cytotoxicity at 10 µM of 4.68%.
In the case of `Cn1c(=O)[nH]c(=O)n2c(CC(=O)Nc3ccccc3)cnc12`, the cytotoxicity at 10 µM is reported as 5.81%.
`Cc1cnn(CC(=O)N2CCC(c3ccn4nccc4n3)CC2)c1` showed a cytotoxicity at 10 µM of 3.24%.
With `O=C(c1cc2c(s1)CCC2)N1CCC(c2ccncc2)CC1` the cytotoxicity at 10 µM was 39.7%.
With `CNc1ccc(CC2CCCN(C(=O)c3cnccn3)C2)nn1` (configuration not stated) the cytotoxicity at 10 µM was -9.27%.
Work on `CNc1ncccc1CN1CCCCC1c1ccnc(N)n1` (configuration not stated) yielded a cytotoxicity at 10 µM of -12.3%.
In the case of `CC(C)(C)CN1CCCC12Cc1ccccc1CNC2=O` (configuration not stated), the cytotoxicity at 10 µM is reported as 22.1%.
Work on `CCn1cnnc1CNC(=O)NC(c1ccc(OC)cc1)C1CC1` (configuration not stated) yielded a cytotoxicity at 10 µM of 1.77%.
`CCc1cc(C)c(C(=O)N2CCCC(c3nnn[nH]3)C2)o1` (configuration not stated) showed a cytotoxicity at 10 µM of 1.02%.
Compound `Cc1nc(CN2CCCN(CC(=O)N(C)C(C)(C)C#N)CC2)no1` has a cytotoxicity at 10 µM of 9.5%.
With `N#Cc1cc(Cl)ccc1N1CCOC(C(N)=O)C1` (configuration not stated) the cytotoxicity at 10 µM was 11.7%.
For `Cn1nc(C(C)(C)C)cc1NC(=O)CSc1nnc[nH]1`, the cytotoxicity at 10 µM was 0.353%.
Work on `CCCn1nnnc1CSc1nccn1C` yielded a cytotoxicity at 10 µM of -3.39%.
With `CN1CCN(C(C)(C)CNC(=O)C2CCCN2S(C)(=O)=O)CC1` (configuration not stated) the cytotoxicity at 10 µM was 7.45%.
For `CC(CS(C)(=O)=O)N(C(=O)CCc1ccsc1)C1CC1` (configuration not stated), the cytotoxicity at 10 µM was 1.97%.
For `CC(C)c1ncc2c(n1)CN(Cc1ccc3c(c1)OCCO3)CC2`, the cytotoxicity at 10 µM was -0.996%.
Work on `C=C(C)CN1CCC(NC(=O)Nc2cc(C(N)=O)ccc2OC)CC1` yielded a cytotoxicity at 10 µM of 10.8%.
For `COCCCC(=O)NC1(c2cccc(Br)c2)CC1`, the cytotoxicity at 10 µM was 2.11%.
Work on `COc1cccc(OCC(=O)NS(=O)(=O)c2cc(F)ccc2F)c1` yielded a cytotoxicity at 10 µM of 7.53%.
With `CC(=O)N1Cc2ccccc2CC1C(=O)Nc1ccc(C)cn1` (configuration not stated) the cytotoxicity at 10 µM was -0.147%.
In the case of `O=C(c1ncoc1C1CCCO1)N1CC2(CCCC2)c2ccccc21` (configuration not stated), the cytotoxicity at 10 µM is reported as 3.13%.
`Cc1cnn(CCNCCCOc2ccc3c(c2)OCO3)c1` showed a cytotoxicity at 10 µM of -3.6%.
For `Cc1ccc(NC(=O)CCC2CC2)cc1N1CCOC1=O`, the cytotoxicity at 10 µM was 3.86%.
In the case of `O=C(NCCNCC1CNc2ccnn2C1)c1ccc(F)cc1` (configuration not stated), the cytotoxicity at 10 µM is reported as -8.75%.
`CCc1ccc(CN2CCC3(CC(C(=O)NCC(C)C)=NO3)C2)o1` (configuration not stated) gave a cytotoxicity at 10 µM of 6.46%.
`O=c1ccc2c([nH]1)CCC(NS(=O)(=O)C1CC1)C2` (configuration not stated) gave a cytotoxicity at 10 µM of 3.66%.
`CCn1cc2c(n1)C(COC)CN(C(=O)c1ccccn1)C2` (configuration not stated) showed a cytotoxicity at 10 µM of 2.61%.
In the case of `Cc1cc(Cl)ccc1C(=O)N[C@H]1CN(S(C)(=O)=O)C[C@@H]1C1CC1`, the cytotoxicity at 10 µM is reported as 8.9%.
Compound `CN1CCC(N(CCc2ccccc2)C(=O)c2ccoc2)CC1` has a cytotoxicity at 10 µM of -5.42%.
Compound `CC(C)=CCN1CCN(C(=O)c2snnc2C)[C@H]2CS(=O)(=O)C[C@H]21` has a cytotoxicity at 10 µM of -0.987%.
For `CN(C)C(C(=O)N1CC(c2ccccn2)C1)c1cccc(F)c1` (configuration not stated), the cytotoxicity at 10 µM was -0.95%.
Compound `COC1CCN(S(=O)(=O)N2CCC3(CCCNC3=O)C2)CC1` (configuration not stated) has a cytotoxicity at 10 µM of 1.1%.
`Nc1nc(CNc2nccc(CCC(F)(F)F)n2)cs1` gave a cytotoxicity at 10 µM of -2.38%.
For `COc1ccc(-c2cccc(-c3ccn(CCCN(C)C)n3)c2)nn1`, the cytotoxicity at 10 µM was -1.01%.
Compound `CC(=O)N1CCC(Oc2ccc(Cl)cc2C(=O)N2CCCO2)CC1` has a cytotoxicity at 10 µM of 15.3%.
Work on `O=C(O)[C@@H]1CN(Cc2ccc3nsnc3c2)C[C@H]1c1cccnc1` yielded a cytotoxicity at 10 µM of 4.46%.
`O=C(C1CC1)N1C[C@H]2CNC[C@@]2(C(=O)NCCCc2ccccc2)C1` showed a cytotoxicity at 10 µM of -0.371%.
In the case of `CN(C)C[C@H]1CC[C@@H](Cc2ccc3c(cnn3C)c2)O1`, the cytotoxicity at 10 µM is reported as -1.07%.
With `COc1ncccc1C(=O)N1CCC(c2nc3c(C)cccc3[nH]2)CC1` the cytotoxicity at 10 µM was 11.7%.
`Cc1nc2c(c(N3CCN(c4ncccc4C(N)=O)CC3)n1)CCNC2` showed a cytotoxicity at 10 µM of -4.69%.
Work on `O=C(CCc1ccco1)N1CCc2[nH]nc(COc3ccccc3)c2C1` yielded a cytotoxicity at 10 µM of 0.86%.
With `CN1CC=C(CCN(C)C(=O)CCc2ccccc2)CC1` the cytotoxicity at 10 µM was -5.84%.
Work on `Cc1cccc(SC2CCN(C(=O)CCCS(N)(=O)=O)CC2)c1` yielded a cytotoxicity at 10 µM of -6.01%.
In the case of `CCn1c(C2CCN(C(=O)c3cc(C4CC4)on3)CC2)nn(C)c1=O`, the cytotoxicity at 10 µM is reported as -5.82%.
For `CSCCC(O)C(=O)N1CCCN(Cc2ccc(F)cc2)CC1` (configuration not stated), the cytotoxicity at 10 µM was 5.14%.
`CN1CC2(CCN(C(=O)c3ccc4c(=O)n(C)cnc4c3)CC2)CC1=O` showed a cytotoxicity at 10 µM of 5.58%.
Work on `CCCc1cncnc1N1CCCC2(CCC(=O)N(C3CCCC3)C2)C1` (configuration not stated) yielded a cytotoxicity at 10 µM of 0.887%.
Work on `Cc1nn(CCO)cc1CN1CCC(C(C)N2CCCC2)CC1` (configuration not stated) yielded a cytotoxicity at 10 µM of -1.04%.
With `COc1ccccc1-n1cc(C(=O)NCCn2nc(C)nc2C)cn1` the cytotoxicity at 10 µM was 9.27%.
In the case of `CS(=O)(=O)c1ccc(CN2CCCCC2c2ccc(F)cc2)cc1` (configuration not stated), the cytotoxicity at 10 µM is reported as 6.04%.
Compound `Cc1nn(C)c(C)c1CCC(=O)NCc1csc(N2CCCC2)n1` has a cytotoxicity at 10 µM of -4.55%.
`CCN1CCN(S(=O)(=O)c2cnc(NC(C)=O)s2)CC1` showed a cytotoxicity at 10 µM of 1.37%.
For `CCOc1ccc(-c2cc(CCN)ccc2OC)cc1`, the cytotoxicity at 10 µM was 1.63%.
`Cc1nnsc1C(=O)N1CCC2(CC1)c1nc[nH]c1CCN2CC(C)C` gave a cytotoxicity at 10 µM of 26.3%.
For `Cc1nn(-c2ccccc2)c2c1C(c1ccc(C(=O)O)cc1)CC(=O)N2` (configuration not stated), the cytotoxicity at 10 µM was 10.6%.
With `CC(C)(C)c1nnc(CN2CCCC2Cn2cncn2)o1` (configuration not stated) the cytotoxicity at 10 µM was -4.04%.
Work on `COc1c(C)cnc(CN2CCC(C(=O)N(C)C)CC2)c1C` yielded a cytotoxicity at 10 µM of -12.6%.
`CCc1nc2n(n1)CC(NCc1ccnc(-c3ccccc3)n1)CC2` (configuration not stated) showed a cytotoxicity at 10 µM of -8.3%.
`Cc1nc(-c2nnc[nH]2)sc1C(=O)N(Cc1cccnc1)C1CC1` showed a cytotoxicity at 10 µM of -5.79%.
Compound `Cc1ccc(C(=O)N2CCN(CCc3cccs3)CC2)c(=O)[nH]1` has a cytotoxicity at 10 µM of -3.94%.
For `c1ccc(-c2nc(CN3CCCC3Cn3cncn3)cs2)cc1` (configuration not stated), the cytotoxicity at 10 µM was -14%.
`CCN1CCN(C2CCN(Cc3c(C)noc3C)CC2)C1=O` showed a cytotoxicity at 10 µM of -7.85%.
For `c1ccc(-c2nnc(CNCCn3cccn3)o2)cc1`, the cytotoxicity at 10 µM was -10.7%.
Compound `O=C(NCCN1CCOCC1)NCC(O)c1cccc(F)c1` (configuration not stated) has a cytotoxicity at 10 µM of -9.24%.
In the case of `O=C(NCCn1ccnc1)N1CCN(c2nccs2)CC1`, the cytotoxicity at 10 µM is reported as -3.68%.
`CCOc1ncccc1C(=O)N1CCCC1c1c(C)nn(C)c1OC` (configuration not stated) gave a cytotoxicity at 10 µM of -13%.
`Cc1ccsc1CNC(=O)Cc1c(C)nc2c(c1C)c(=O)[nH]n2C` gave a cytotoxicity at 10 µM of -0.168%.
`CN(C)c1ncc(CN2CCC(O)(c3ccccc3F)CC2)cn1` showed a cytotoxicity at 10 µM of 2.4%.
`CCCSc1ncc(CN(C)CCN2CCCCC2)cn1` gave a cytotoxicity at 10 µM of -1.39%.
For `Cn1ccnc1C(=O)N1CCC2(CC1)CC(Oc1cccnc1)CO2` (configuration not stated), the cytotoxicity at 10 µM was 3.04%.
`Cc1nc(CN2CCN(C)C(=O)C23CCN(C(C)C)CC3)cs1` gave a cytotoxicity at 10 µM of 2.33%.
Compound `CC1CCN(C(=O)C2(Cc3cc(C4CCOC4)no3)CCNCC2)CC1` (configuration not stated) has a cytotoxicity at 10 µM of -3.04%.
Compound `CCN(CC)S(=O)(=O)N1CCc2nc(C3CCNCC3)ncc2C1` has a cytotoxicity at 10 µM of -5.66%.
`Cc1cccc(N2CCOCC3(C2)CN(c2ccoc2)C(=O)CO3)n1` (configuration not stated) showed a cytotoxicity at 10 µM of 4.39%.
In the case of `O=C1[C@H]2CN(Cc3nccs3)C[C@H]2CN1c1ccsc1`, the cytotoxicity at 10 µM is reported as 3.06%.
With `CNC(=O)c1cc2c(nc1NCC1CC1)CCN(c1ccncn1)CC2` the cytotoxicity at 10 µM was 3.17%.
In the case of `CC(C)Nc1nc2c(cc1C(=O)NCC1CC1)CCNCC2`, the cytotoxicity at 10 µM is reported as -5.42%.
`O=C(NC1CCCC1)[C@@H]1CN(Cc2nccs2)C[C@H]2OCC[C@H]21` gave a cytotoxicity at 10 µM of 4.91%.
In the case of `COc1ccc(CN2C[C@@H]3OCCN(c4ncccn4)[C@@H]3C2)cc1`, the cytotoxicity at 10 µM is reported as 4.71%.
